Hits are enriched below; roughly 3% of the tested compounds scored in any of these assays.
S100A4 inh HTS – blocks human S100A4 binding to myosin IIA peptide; AID 652163; P26447; 360,000 tested, 0.14% active; inhibition, % at 10.7 µM; S100A4/TAMRA-MyoIIA peptide fluorescence polarization;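 active = mean inhibition of at least 70% across replicates, with every replicate also reaching that level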
Target sequence (P26447 whole entry, looked up): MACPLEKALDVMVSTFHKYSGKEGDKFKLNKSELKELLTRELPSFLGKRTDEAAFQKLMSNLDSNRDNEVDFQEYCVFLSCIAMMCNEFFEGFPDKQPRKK
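Material: S100A4 monomer protein / Buffer or medium: 50 mM HEPES pH 7.2, 10 mM CaCl2, 100 mM KCl / Times: 5 min incubation before reading / Benchmarks: neutral control DMSO, positive control TFP / Reagent: labelled myosin peptide probe, 5 nM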
PGC1a acetyl inh – modulators of PGC1a acetylation; U2OS PGC1a acetylation, AlphaScreen anti-acetyl-lysine; with virally co-expressed GCN5 acetyltransferase; inhibition, % at 15.6 µM; 350,000 tested, 0.17% active; AID 651687;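 active = every replicate shows inhibition of at least 40%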
SIRT5 block – sirtuin-5 (human) deacylase inhibition; AID 652115; Purified SirT5, succinyl-peptide AMC, trypsin-coupled fluorescence; inhibition, % at 15 µM; 330,000 tested, 1.1% active; Q9NXA8; in the data active = inhibition above about 15%
Target sequence (Q9NXA8 whole entry, looked up): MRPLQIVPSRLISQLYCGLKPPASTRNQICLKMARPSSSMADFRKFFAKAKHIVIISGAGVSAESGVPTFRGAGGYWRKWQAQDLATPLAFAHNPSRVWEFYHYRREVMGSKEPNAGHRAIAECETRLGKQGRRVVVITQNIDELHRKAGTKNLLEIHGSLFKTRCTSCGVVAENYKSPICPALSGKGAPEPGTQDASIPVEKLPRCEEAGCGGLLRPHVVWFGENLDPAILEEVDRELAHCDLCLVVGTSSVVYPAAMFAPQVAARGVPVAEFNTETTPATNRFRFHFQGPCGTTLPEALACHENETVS
Ecoli rRNA inh – inhibitors of bacterial rRNA selective over humanized ribosomes; E. coli WT GFP vs humanized-ribosome RFP mutants, fluorescence, 24 h; hits give low values; DMSO median 0, no signal -100; GFP signal change (wild-type ribosome), % (test concentration not listed); 350,000 tested, 1.6% active; AID 720706;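 active = significant combined selectivity score with lowered wild-type GFP, culture density cut under 30%, mutant RFP and density less affected; inactive = any of these conditions unmet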
Cneo AK release – Cryptococcus neoformans lysis via adenylate kinase release | C. neoformans lysis, adenylate kinase release luminescence, 4 h; normalised: neutral wells 0, clomiphene wells 100 | lysis activity, % at 15 µM | 360,000 tested, 0.2% active | AID 651654;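 active = mean lysis activity across replicates of at least 80%, whatever share of replicates individually reach that level; inactive = mean lysis activity below 80%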
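Material: C. neoformans cells; Schedule: 4 h static compound exposure, 37 °C, read 1 h post-reagent; Measured by: adenylate kinase release luminescence; Read-out: signal increase indicating cell lysis; Controls: Clomiphene as positive lysis control.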
C2C12 statin – suppressors of simvastatin-induced myotoxicity in C2C12 myotubes; rescue of ATP level, % at 7.49 µM; AID 602340; ATP luminescence, 48 h; scaled: DMSO 0, geranylgeraniol control 100; 330,000 tested, 0.78% active;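 active = mean ATP rescue above about 67%, or every replicate alone reaching that limit, limit read from the data, passing the limit was not always enough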;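 also: myotubes were challenged with 10 µM simvastatin during compound exposure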
Hits are given with their value; – = inactive; · = no result given.

SMILES	S100A4 inh HTS	PGC1a acetyl inh	SIRT5 block	Ecoli rRNA inh	Cneo AK release	C2C12 statin
COc1ccc(S(=O)(=O)NNC(=O)c2sccc2-n2cccc2)cc1	–	–	–	–	–	96.1
C/C=C/c1ccc(C2[C@H]3CNC[C@@H]2N3Cc2ccccc2C(F)(F)F)cc1 (stereo partly drawn)	·	·	·	–	·	·
CN(C)CCCNC(=O)[C@H]1[C@H](CO)[C@H]2Cn3c(ccc(-c4ccc(F)cc4)c3=O)[C@@H]1N2C	·	–	–	–	–	–
CCC(=O)N1CC2(C1)[C@H](c1ccccc1)[C@@H](CO)N2Cc1cccc(Cl)c1	–	–	–	–	·	·
COc1ccc(Nc2oc(COc3ccccc3OC)nc2C#N)cc1	–	·	28.4	–	·	·
C=CCOC(=O)c1cn(CC)c2nc(C)ccc2c1=O	–	·	–	-25	–	–
[N-]=[N+]=NC[C@H](Cc1ccccc1)N1CC[C@@H](OCc2ccccc2)CCC1=O	–	·	·	-25	–	–
COCCCN(C(=S)Nc1cc(Cl)cc(Cl)c1)C(C)c1ccccn1 (stereo not drawn)	–	–	–	-39	–	–
CC(C)C#Cc1ccc2c(c1)O[C@@H](CN(C)Cc1cccnc1)[C@@H](C)CN([C@H](C)CO)S2(=O)=O	–	–	–	–	–	–
CCn1ncc(N(C)N)c(Cl)c1=O	–	–	–	–	–	89
C[C@H]1CN([C@@H](C)CO)C(=O)Cc2cc(NC(=O)Cc3cn(C)c4ccccc34)ccc2O[C@H]1CN(C)C(=O)Nc1ccc(C(F)(F)F)cc1	–	–	·	–	–	–
N#Cc1c(N)nc2c(c1N)CC(=O)N2c1ccc(Cl)cc1	–	–	–	-31.1	–	–
CC(=O)N(C)C[C@H]1Oc2cc(-c3ccccc3C)ccc2S(=O)(=O)N([C@@H](C)CO)C[C@H]1C	–	–	–	–	–	–
CC(C)CC#Cc1ccc2c(c1)O[C@@H](CN(C)C(=O)c1cnccn1)[C@@H](C)CN([C@@H](C)CO)S2(=O)=O	–	–	–	–	–	–
C[C@@H]1CN([C@H](C)CO)S(=O)(=O)c2ccc(C#Cc3ccc(F)cc3)cc2O[C@@H]1CN(C)CC1CC1	–	–	–	–	–	–
O=C(CSc1nc(CCC2CCCC2)nc2ccccc12)NCc1ccc2c(c1)OCO2	–	–	–	–	115	–
C[C@H](CO)N1C[C@H](C)[C@@H](CN(C)S(=O)(=O)c2cccs2)Oc2ccc(NC(=O)Nc3ccc4c(c3)OCO4)cc2CC1=O	·	–	·	–	–	–
Cc1cc(OC(C)C(=O)NCC2CCC(C(=O)O)CC2)c2c(C)c(Cc3ccccc3)c(=O)oc2c1 (stereo not drawn)	–	–	–	–	–	–
COC(=O)c1c(-c2ccccc2)noc1C	–	–	·	–	·	·
Cc1onc(-c2ccccc2)c1C(=O)NC(C)c1ccccc1 (stereo not drawn)	–	·	–	–	·	·
CCc1cc(CNC(=O)CCc2nnc(CCCc3ccccc3)o2)on1	–	–	20	–	–	–
Cc1ccccc1OCC(=O)NCCNC(=O)c1ccccn1	–	–	30	–	–	–
COc1cccc(CN(Cc2cccnc2)S(=O)(=O)c2ccc(-n3cnnn3)c(C)c2)c1	–	–	–	-25	–	–
O=C(O)CC(c1ccccc1)n1cccc1 (stereo not drawn)	·	–	·	·	–	115
CCCSc1nc2c(c(=O)[nH]c(=O)n2C)n1C	·	–	·	·	–	92
SMILES	S100A4 inh HTS	PGC1a acetyl inh	SIRT5 block	Ecoli rRNA inh	Cneo AK release	C2C12 statin
CCC(=O)Nc1ccc2c(c1)C(=O)N(C)C[C@H](OC)[C@@H](C)CN(Cc1ccccn1)[C@@H](C)CO2	–	–	–	–	–	–
CN(C)C(=O)c1cccc(-c2ccc([C@H]3[C@@H](C#N)N(C(=O)C4CCCC4)[C@H]3CO)cc2)c1	–	–	–	–	·	·
COc1ccc(C(=O)Oc2cc3c4c(c2)C(C)=CC(C)(C)N4C(=O)C3=O)cc1OC	·	·	·	·	·	–
CCOC(=O)c1c(C)nc(C)c(C(=O)OCC)c1-c1ccccc1	–	–	–	-41	·	·
O=C(Nc1ccccc1C(=O)N1CCCCCC1)c1ccc(Cl)cc1	–	–	–	-24	·	·
C[C@@H]1CN([C@@H](C)CO)S(=O)(=O)c2ccc(-c3ccc(F)cc3)cc2O[C@H]1CN(C)S(C)(=O)=O	–	–	–	–	–	–
COc1ccc(NC(=O)Nc2ccc3c(c2)C(=O)N([C@@H](C)CO)C[C@@H](C)[C@H](CN(C)S(=O)(=O)c2ccccc2)OCCCC[C@@H](C)O3)cc1	–	–	15	–	–	·
Cc1ccc(S(=O)(=O)Nc2cccc3c2O[C@@H](CN(C)CC2CCCCC2)[C@@H](C)CN([C@H](C)CO)C3=O)cc1	–	–	–	–	–	–
CCc1nnc(NS(=O)(=O)c2ccc(NC(=O)c3ccc(Cl)cc3)cc2)s1	–	–	–	–	·	·
CCCNC(=O)N1CCC2(CC1)CN(C(=O)Nc1ccc(F)cc1)[C@H](CO)c1[nH]c3cc(OC)ccc3c12	–	–	–	–	·	·
Cc1oc(C(=O)O)cc1COc1cccc2cccnc12	·	–	·	·	·	123.6
Cn1ncc(N=Cc2ccccc2O)c1C(=O)Nc1ccccc1	·	–	·	·	–	118
CCCCCCCCCCCCCCCC[N+](C)(C)Cc1ccc(F)cc1	–	·	–	–	·	·
CCn1c(=O)c([N+](=O)[O-])c(N2CCN(Cc3ccc4c(c3)OCO4)CC2)c2ccccc21	–	·	–	-24	·	·
COc1ccc(NC(=O)N(C)C[C@@H]2Oc3c(NS(=O)(=O)c4ccc(Cl)cc4)cccc3C(=O)N([C@@H](C)CO)C[C@H]2C)cc1	–	–	–	–	–	–
CCOC(=O)C1(C(N)=O)OC1(c1ccc(Cl)cc1)c1ccccc1Cl (stereo not drawn)	–	–	·	-18.7	–	–
O=C(c1ccco1)N1N=C(c2cccs2)CC1c1ccco1 (stereo not drawn)	–	–	–	–	·	–
O=C(NC(CC(=O)N1CCN(c2ccccc2)CC1)c1ccccc1)c1ccccc1 (stereo not drawn)	–	–	·	–	–	–
CCOC(=O)c1c(S(=O)(=O)NCc2cccs2)c(C)n(C)c1C	–	–	–	–	–	–
C[C@@H]1CCCCO[C@H](CN(C)C)[C@@H](C)CN([C@@H](C)CO)C(=O)c2cc(NC(=O)Nc3ccccc3)ccc2O1	–	–	–	–	–	–
C[C@@H]1CN([C@@H](C)CO)C(=O)c2cc(-c3ccncc3)cnc2O[C@@H]1CN(C)C(=O)c1ccc(F)cc1	–	–	–	–	–	–
CCOC(=O)c1[nH]c2ccccc2c1NC(=O)c1ccc(Br)o1	–	–	–	-19	–	–
